From the RNAGym collection of RNA variant scans (doi:10.1126/science.aae0568) come the findings set out here.

This sample holds only a part of the variants without activity.

Sequences and labels used below:
B1: tRNA (parent)
chain: GUUCCGUUGGCGUAAUGGUAACGCGUCUCCCUCCUAAGGAGAAGACUGCGGGUUCGAGUCCCGUACGGAACG

The variants in this data set derive from B1. The experiment in a line: yeast fitness relative to wild type (ratio to wild type); higher = fitter; tRNA-Arg(CCU), competitive growth, 37 C, YPD. In short, it runs like this:
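Variants of the tRNA-Arg(CCU) gene were chemically synthesised with a 3% per-site mutation rate across 69 sites and placed at the native genomic locus in Saccharomyces cerevisiae. Six parallel replicates of the pooled strains were competed in YPD at 37°C for 24 hours, and gene amplicons from the start and end populations were read by 100-nucleotide paired-end sequencing. Darwinian fitness relative to wild type was derived from changes in genotype frequencies. Genotypes required ≥ 100 starting reads, and estimates < 0.5 were set to 0.5.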
As to C11U C24G C27G A65U, the yeast fitness is 0.576. With C11U A21G C62U the figure was 0.648; with C11U C33U A36G G39A G44A C55G U59C, at most 0.5. For the variant C11U A40G, the yeast fitness stood at 0.866. C11U A21G A37U A40G G41A: the yeast fitness is at most 0.5.

C11G G25A A37U: the yeast fitness is 0.573.

For the variant C11U A20C G25C C27A A37U, the yeast fitness was at most 0.5. With C11U C49G A57G the figure was at most 0.5. With C11G U47A C61G the figure was at most 0.5; with C11U C33U G48A, 0.58; with C11U C33G U47A U64G, 0.552. With C11U C30U A42U G51A A57U A65U A70U the figure was at most 0.5; with C11U A21G U64C, 0.945. On to C11U C22G U28A C31G C55A G68C, for which the yeast fitness was at most 0.5.

As to C11U A40C G51A C61U A69C, the yeast fitness was at most 0.5. For C11U C31A A37G, the yeast fitness was at most 0.5. Consider C11G G50A, for which the yeast fitness is 0.716. Consider C11G G50C, for which the yeast fitness worked out at 0.597. As to C11U C24U, the yeast fitness was determined as 0.852. C11U C24A: the yeast fitness was 0.606.

Regarding C11U C46G C49U, the yeast fitness is 0.825. Take C11U A36G G44A C46U: the yeast fitness is 0.993. For the variant C11U C29U G67A, the yeast fitness came out at 0.57.

With C11U A21U C27A C34A A36U U47C, the yeast fitness is at most 0.5. For C11U A43G A57U, the yeast fitness is 0.568. With C11G U28A G68A the figure was at most 0.5. Consider C11U C49U A70C, for which the yeast fitness was determined as 0.672. Regarding C11G U13G C33G G41A G63A A69C, the yeast fitness is at most 0.5. For C11U A15C A21G C24G U28A C61U, the yeast fitness was at most 0.5.

C11U A36U A43C A57G: the yeast fitness turned out to be 1.1. With C11U A15U C34A the figure was 0.588. As to C11U C27G G39C, the yeast fitness is at most 0.5. Regarding C11G U19A C22G G68C, the yeast fitness was at most 0.5.

Regarding C11U A15C A21U C24A C33A C66A, the yeast fitness was at most 0.5. With C11U A15U U26C C49A the figure was at most 0.5; with C11G U16A G23C C30U C34U A69U, 0.844. With C11U C29G C33U the figure was at most 0.5.

Consider C11U C31A A57C, for which the yeast fitness is at most 0.5.

Turning to C11U A15G C27G, the yeast fitness came to 0.544. With C11U A36G G48C A65C the figure was 0.675. Take C11U C31A C55G C60A A70G: the yeast fitness was 0.535. With C11U C49U A65G the figure was 0.76; with C11U A57U, 0.677.

Consider C11G U16A C29U U53C C62G, for which the yeast fitness is at most 0.5.

As for C11U A43U C66U, the yeast fitness stood at 0.555.

For the variant C11U C24G C33A A40C, the yeast fitness was determined as 0.955.

For C11U A15G C27G A45U, the yeast fitness was at most 0.5. Take C11U A15C C27A G39C G67U: the yeast fitness was at most 0.5.

For C11G G41A A69U, the yeast fitness is at most 0.5.

In the case of C11U A40G C61G, the yeast fitness is at most 0.5. With C11U C24G A70G the figure was 0.649; with C11U C24G C29U G50A G58C G63A C66U G68A, at most 0.5. As for C11U, the yeast fitness came out at 1.01. With C11U A15U C33A the figure was at most 0.5; with C11U A21U C27A, 0.576; with C11U A14U A40G A42C, at most 0.5. With C11G U13G A20C C27G C29A the figure was at most 0.5.

In the case of C11U A21U G68C, the yeast fitness amounted to 0.69. On to C11U A15U U19G A20G G67C, for which the yeast fitness was at most 0.5. For the variant C11U A15G C46U, the yeast fitness turned out to be 0.961. With C11U C24G C61A G67A the figure was at most 0.5. Regarding C11U A15U G38A, the yeast fitness is at most 0.5.

Regarding C11G U16A G23C C30U C34U G67U, the yeast fitness was 0.537. Take C11G U19C A45U: the yeast fitness is at most 0.5. With C11U C24G C27G A36U G38C C60G C66A the figure was at most 0.5; with C11U A40C G68A, 0.733; with C11U C24A A43G C62A, at most 0.5.

Consider C11G U32A C46U, for which the yeast fitness was found to be 0.598.

Turning to C11U A20C C29G A42G G56C G58A, the yeast fitness is at most 0.5. With C11G U13A U16G U26A A65G the figure was at most 0.5; with C11U C27A G48A U53A C61G, at most 0.5; with C11U A36U G58A G67C, at most 0.5. As to C11G G39C C61U, the yeast fitness is at most 0.5. As for C11U C22U U54C, the yeast fitness came out at 0.639.

With C11U C22G U59C, the yeast fitness came out at 0.575. Take C11U C31U C60A U64A: the yeast fitness is at most 0.5. With C11U A15G A43U the figure was 0.666; with C11G U19A C34G C49G, at most 0.5; with C11U C22U C66U, 0.517.

For the variant C11G U13G C62G, the yeast fitness was at most 0.5.

As to C11U C33U, the yeast fitness was determined as 0.724. Consider C11U C33G, for which the yeast fitness was found to be 0.734.

Take C11G U13G C30U U32A A37G A40U A57U: the yeast fitness was at most 0.5. With C11U C30A C55G A57C, the yeast fitness is at most 0.5. For the variant C11G U16G G38C G68A, the yeast fitness was at most 0.5. With C11U A15C C27A G39C G63U U64A the figure was at most 0.5. In the case of C11G U19A A21G C27U G39C, the yeast fitness is at most 0.5. With C11U C30U C34G G68C the figure was at most 0.5. As for C11U C31G A43C, the yeast fitness came out at 0.654. With C11G U26A U53A the figure was at most 0.5; with C11U A21U A69C, 0.772. As to C11G U13G A69C, the yeast fitness came out at 0.531. For the variant C11G U28C G39A C60A G67A, the yeast fitness was at most 0.5.

Turning to C11U C29G C31U G58U A65G G67A, the yeast fitness was at most 0.5. With C11U A20G U59A the figure was 0.514; with C11U A20G C22A G23C U28G A43G A57G, at most 0.5; with C11G G18A C24U G58A A70G, at most 0.5.

Consider C11U C29U A57U C61U, for which the yeast fitness was at most 0.5.

As to C11U A45C C49U, the yeast fitness is 0.765. C11U A20U G39A G63A A70U: the yeast fitness is at most 0.5. With C11U A15U C31A U32A A57G G67A the figure was at most 0.5; with C11U A45U G58C A69C, at most 0.5; with C11G G25A C34G, at most 0.5. With C11U C34G the figure was 0.591; with C11U C29U C66A, 0.553. Consider C11U C29U C66G, for which the yeast fitness was at most 0.5. With C11G G58A the figure was 0.722. Regarding C11U A20U A36G C55G, the yeast fitness was at most 0.5.

As for C11U C29U C30G, the yeast fitness came out at 0.549. With C11U A20U C24U C29A the figure was at most 0.5. With C11G U16A C30A A69U the figure was at most 0.5. As to C11U A37C C66U, the yeast fitness came to 0.611.

For the variant C11G U16A C24U, the yeast fitness is at most 0.5. C11U C30G: the yeast fitness was determined as 0.694. With C11U C30U A65C the figure was at most 0.5; with C11U A21G U35C, 0.538.

On to C11U C31G C34G A43U G68C, for which the yeast fitness amounted to 0.571.

In the case of C11U C31G C34G A43U G68C A69G, the yeast fitness is 0.532. As for C11U C27G C31G G39C G56A C61A A69G, the yeast fitness was 0.641. As to C11U A36U C60A, the yeast fitness was at most 0.5. Turning to C11G G23C A36G A37G, the yeast fitness was 0.774.

C11G U35A G68C: the yeast fitness is at most 0.5. In the case of C11G G39C U47C C60A C61G A69U, the yeast fitness was found to be 0.528. With C11G U16C C24U U28C the figure was at most 0.5. On to C11G U19G, for which the yeast fitness was determined as 0.577. Turning to C11U C30U G48C G68C, the yeast fitness was at most 0.5.

C11U A15C A70U: the yeast fitness came to 0.586. For the variant C11U C22A C31U G68C, the yeast fitness was at most 0.5. With C11U C22G G52C G56C the figure was at most 0.5; with C11U C33U A70U, 0.612. With C11U C24G C27G G52A the figure was 0.551; with C11U A14G C27G C31U G68C, at most 0.5. With C11U C46G G51A the figure was 0.571; with C11U C27G A36G G63C C66U, at most 0.5; with C11G U28C C60A G67A, 0.567. For the variant C11G G18A G23A, the yeast fitness was at most 0.5. With C11U C22G C29G G41A the figure was at most 0.5; with C11U A21U A43C G68C, at most 0.5; with C11U C31A A42G C55A, at most 0.5. Regarding C11G U16G U35A G41C, the yeast fitness is at most 0.5. With C11U C22U A70G the figure was 0.644.

For the variant C11G U35A C66G, the yeast fitness was at most 0.5. On to C11U A20U U32A G39A A65C, for which the yeast fitness is at most 0.5. Consider C11G G18C C27A C66U, for which the yeast fitness is 0.636. On to C11U C27U C31A U35C G48U C55G C66U A70C, for which the yeast fitness is at most 0.5. With C11U C30A G39A U47A G63C the figure was at most 0.5. As for C11U A14C, the yeast fitness stood at 0.745. With C11U A14G the figure was 0.865; with C11G U16A C60A, at most 0.5; with C11U A15U C27G, 0.529. With C11G G17C U35C C49U C66U the figure was at most 0.5. With C11U A14C A37C the figure was 0.544.

As to C11U C30U U47A G67C, the yeast fitness is at most 0.5.

As to C11U C29A U59G, the yeast fitness was at most 0.5. With C11G G48C G51C U53C A57U C66U the figure was at most 0.5; with C11G U47A G68C, at most 0.5; with C11U C22U G38A U54C, at most 0.5. Consider C11U C55A G58C, for which the yeast fitness is at most 0.5.

Turning to C11U A14G C24G, the yeast fitness is at most 0.5. With C11G U26A C30U G48A U54A C55G A65U the figure was 0.664. Take C11U A15G C27G G56C: the yeast fitness was at most 0.5. As for C11U A57U A69U, the yeast fitness amounted to 0.613. With C11U C31A G67A the figure was at most 0.5; with C11U A14G G51C A69U, at most 0.5; with C11U A45G C49A, 0.567. C11U C22G C30U U54C: the yeast fitness is at most 0.5. With C11U A20C C22G A65G A70C the figure was at most 0.5.
